Tests used:
Format in all cases: functional
MDA-MB-231 = test: Growth inhibition of human MDA-MB-231 cells assessed as cell growth at 10^-5 M after 48 hrs by sulforhodamine B assay relative to control; settings: MDA-MB-231, 48 h, read-out: Activity
Procedure, shortened: (§1)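 NCI primary screen, one-dose format across about 60 human tumour cell lines. Single addition at 10^-5 M with 48 h incubation; SRB protein-binding dye end point read spectrophotometrically. Reported as percent growth of treated cells versus untreated controls.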

MCF7 = test: Growth inhibition of human MCF7 cells assessed as cell growth at 10^-5 M after 48 hrs by sulforhodamine B assay relative to control; settings: MCF7, 48 h, read-out: Activity; procedure, shortened: as §1
DU-145 = test: Growth inhibition of human DU145 cells assessed as cell growth at 10^-5 M after 48 hrs by sulforhodamine B assay relative to control; settings: DU-145, 48 h, read-out: Activity
Procedure, shortened: (§2)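 NCI ~60 human tumour cell line screen. Single concentration of 10^-5 M added to cultures for 48 h. End point by sulforhodamine B protein staining read spectrophotometrically. Percent growth relative to untreated control cells.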

PC-3 = test: Growth inhibition of human PC3 cells assessed as cell growth at 10^-5 M after 48 hrs by sulforhodamine B assay relative to control; settings: PC-3, 48 h, read-out: Activity; procedure, shortened: as §1
[1] = Growth inhibition of human UO31 cells assessed as cell growth at 10^-5 M after 48 hrs by sulforhodamine B assay relative to control; settings: UO-31, 48 h, read-out: Activity
Procedure, shortened: (§3)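 NCI primary screen across about 60 human tumour cell lines. Single dose of 10^-5 M, cultures incubated 48 h, end point by sulforhodamine B protein staining read spectrophotometrically. Results are given as percent growth of treated cells relative to untreated control cells.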

ACHN = test: Growth inhibition of human ACHN cells assessed as cell growth at 10^-5 M after 48 hrs by sulforhodamine B assay relative to control; settings: read-out: Activity; procedure, shortened: as §2
A498 = test: Growth inhibition of human A498 cells assessed as cell growth at 10^-5 M after 48 hrs by sulforhodamine B assay relative to control; settings: A498, 48 h, read-out: Activity; procedure, shortened: as §2
SK-OV-3 = test: Growth inhibition of human SKOV3 cells assessed as cell growth at 10^-5 M after 48 hrs by sulforhodamine B assay relative to control; settings: SK-OV-3, 48 h, read-out: Activity; procedure, shortened: as §3
[2] = Growth inhibition of human NCI-ADR-RES cells assessed as cell growth at 10^-5 M after 48 hrs by sulforhodamine B assay relative to control; settings: read-out: Activity; procedure, shortened: as §1
IGROV-1 = test: Growth inhibition of human IGROV1 cells assessed as cell growth at 10^-5 M after 48 hrs by sulforhodamine B assay relative to control; settings: IGROV-1, 48 h, read-out: Activity; procedure, shortened: as §2
MDA-MB-435 = test: Growth inhibition of human MDA-MB-435 cells assessed as cell growth at 10^-5 M after 48 hrs by sulforhodamine B assay relative to control; settings: MDA-MB-435, 48 h, read-out: Activity; procedure, shortened: as §1
M14 = test: Growth inhibition of human M14 cells assessed as cell growth at 10^-5 M after 48 hrs by sulforhodamine B assay relative to control; settings: M14, 48 h, read-out: Activity; procedure, shortened: as §1
SNB-19 = test: Growth inhibition of human SNB19 cells assessed as cell growth at 10^-5 M after 48 hrs by sulforhodamine B assay relative to control; settings: SNB-19, 48 h, read-out: Activity; procedure, shortened: as §3
SF-295 [3] = test: Growth inhibition of human SF295 cells assessed as cell growth at 10^-5 M after 48 hrs by sulforhodamine B assay relative to control; settings: SF-295, 48 h, read-out: Activity; procedure, shortened: as §1
KM12 = test: Growth inhibition of human KM12 cells assessed as cell growth at 10^-5 M after 48 hrs by sulforhodamine B assay relative to control; settings: KM12, 48 h, read-out: Activity; procedure, shortened: as §1
[4] = Growth inhibition of human HCC2998 cells assessed as cell growth at 10^-5 M after 48 hrs by sulforhodamine B assay relative to control; settings: HCC 2998, 48 h, read-out: Activity; procedure, shortened: as §2
COLO 205 = test: Growth inhibition of human COLO205 cells assessed as cell growth at 10^-5 M after 48 hrs by sulforhodamine B assay relative to control; settings: COLO 205, 48 h, read-out: Activity; procedure, shortened: as §2
NCI-H522 = test: Growth inhibition of human NCI-H522 cells assessed as cell growth at 10^-5 M after 48 hrs by sulforhodamine B assay relative to control; settings: NCI-H522, 48 h, read-out: Activity; procedure, shortened: as §1
Rattus norvegicus [5] = test: Antiinflammatory activity in albino rat assessed as inhibition of carrageenan-induced paw edema at 0.28 mmol/kg, po administered 30 mins prior to carrageenan-challenge measured after 3 hrs relative to control
Procedure, shortened: (§4)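 Male albino rats in groups of four were fasted 24 h with water allowed. Dosing was oral at 0.28 mmol/kg, suspended in 0.5% w/v CMC; controls got CMC alone. After 30 min, 0.1 ml of 1% carrageenan in saline went subplantar into the right hind paw and saline into the left. Paw thickness was read by caliper before and at 1–5 h. % inhibition = [(VR−VL)control−(VR−VL)treated]/(VR−VL)control ×100. Mean ± SEM, n = 4, one-way ANOVA vs control.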

Rattus norvegicus [6] = test: Antiinflammatory activity in albino rat assessed as inhibition of carrageenan-induced paw edema at 0.28 mmol/kg, po administered 30 mins prior to carrageenan-challenge measured after 4 hrs relative to control; procedure, shortened: as §4
K562 = test: Growth inhibition of human K562 cells assessed as cell growth at 10^-5 M after 48 hrs by sulforhodamine B assay relative to control; settings: K562, 48 h, read-out: Activity; procedure, shortened: as §2
SR = test: Growth inhibition of human SR cells assessed as cell growth at 10^-5 M after 48 hrs by sulforhodamine B assay relative to control; settings: read-out: Activity; procedure, shortened: as §3
[7] = Growth inhibition of human EKVX cells assessed as cell growth at 10^-5 M after 48 hrs by sulforhodamine B assay relative to control; settings: read-out: Activity; procedure, shortened: as §2
RPMI-8226 = test: Growth inhibition of human RPMI8226 cells assessed as cell growth at 10^-5 M after 48 hrs by sulforhodamine B assay relative to control; settings: RPMI-8226, 48 h, read-out: Activity; procedure, shortened: as §1
SF-295 [8] = test: Growth inhibition of human SF295 cells after 48 hrs by sulforhodamine B assay; settings: SF-295, 48 h
Procedure, shortened: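 NCI 60-cell-line panel (nine tumour subpanels), five-dose format: 10-fold dilutions from 10^-4 to 10^-8 M, 48 h continuous exposure, SRB protein stain. Percent growth at each level is derived from time-zero, untreated control and treated absorbances. GI50 is the concentration where [(Ti−Tz)/(C−Tz)]×100 = 50. Values outside the tested range are reported as above or below the limit.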

With `C/C(=N\O)c1ccc(NC(=O)CSc2nnc(-c3ccccc3)n2-c2ccccc2)cc1` the growth at 10 µM (MDA-MB-231) was 20.9%, the growth at 10 µM (MCF7) was 62.5% and the growth at 10 µM (DU-145) was 67.9%. It also gave a growth at 10 µM (PC-3) of 104%, a growth at 10 µM [1] of 90.6% and a growth at 10 µM (ACHN) of 85.7%. The growth at 10 µM (A498) was 63.7%, the growth at 10 µM (SK-OV-3) was 80.5% and the growth at 10 µM [2] was 39.3%. For the same compound, the growth at 10 µM (IGROV-1) was 81.4%, the growth at 10 µM (MDA-MB-435) was 118% and the growth at 10 µM (M14) was 100%. It also gave a growth at 10 µM (SNB-19) of 45.8%, a growth at 10 µM (SF-295 [3]) of 52.6% and a growth at 10 µM (KM12) of 83.1%. For the same compound, the growth at 10 µM [4] was 28.6%, the growth at 10 µM (COLO 205) was 91.1% and the growth at 10 µM (NCI-H522) was 53.3%. The inhibition in vivo at 280 µmol/kg (Rattus norvegicus [5]) was 63%, the inhibition in vivo at 280 µmol/kg (Rattus norvegicus [6]) was 67% and the growth at 10 µM (K562) was 95.8%. For the same compound, the growth at 10 µM (SR) was 106%, the growth at 10 µM [7] was 91.9% and the growth at 10 µM (RPMI-8226) was 91.2%.

With `COc1ccc(-c2nnc(SCC(=O)Nc3ccc(/C(C)=N/O)cc3)n2-c2ccccc2)cc1OC` the growth at 10 µM (MDA-MB-231) was 47.9%, the growth at 10 µM (MCF7) was 69.2% and the growth at 10 µM (DU-145) was 88.3%. It also gave a growth at 10 µM (PC-3) of 110%, a growth at 10 µM [1] of 104% and a growth at 10 µM (ACHN) of 75.5%. The growth at 10 µM (A498) was 91.8%, the growth at 10 µM (SK-OV-3) was 4.74% and the growth at 10 µM [2] was 90.6%. The growth at 10 µM (IGROV-1) was 70.9%, the growth at 10 µM (MDA-MB-435) was 104% and the growth at 10 µM (M14) was 89.9%. For the same compound, the growth at 10 µM (SNB-19) was 75.8%, the growth at 10 µM (SF-295 [3]) was 39.1% and the growth at 10 µM (KM12) was 106%. For the same compound, the growth at 10 µM [4] was 94%, the growth at 10 µM (COLO 205) was 99.1% and the growth at 10 µM (NCI-H522) was 35.3%. For the same compound, the inhibition in vivo at 280 µmol/kg (Rattus norvegicus [5]) was 77%, the inhibition in vivo at 280 µmol/kg (Rattus norvegicus [6]) was 79% and the growth at 10 µM (K562) was 105%. For the same compound, the growth at 10 µM (SR) was 95.4%, the growth at 10 µM [7] was 71.1% and the growth at 10 µM (RPMI-8226) was 91.6%. The GI50 (SF-295 [8]) was 3.39 µM, the TGI (SF-295 [8]) was 37.7 µM and the CC50 (SF-295 [8]; read-out: LC50 (the source's name)) was greater than 100 µM.

— ChEMBL document CHEMBL3102806, “1,2,4-Triazole/oxime hybrids as new strategy for nitric oxide donors: Synthesis, anti-inflammatory, ulceroginicity and antiproliferative activities” (Eur J Med Chem, 2014)
